According to ChEMBL document CHEMBL1153008, “Synthesis and antitubercular activity of novel 4-substituted imidazolyl-2,6-dimethyl-N3,N5-bisaryl-1,4-dihydropyridine-3,5-dicarboxamides” (2009):
In brackets after ≈: the same amount, converted by molar mass.

Columns and labels:
Assay type in all cases: functional
HeLa = assay: Cytotoxicity against human HeLa cells by MTT assay
Jurkat = assay: Cytotoxicity against human Jurkat cells by MTT assay
[1] = Cytotoxicity against human Kga1 cells by MTT assay
Raji = assay: Cytotoxicity against human Raji cells by MTT assay
[2] = test system: Mycobacterium tuberculosis; assay: Antitubercular activity against Mycobacterium tuberculosis H37Rv ATCC 27294 after 21 days by agar proportion method; conditions: H37Rv ATCC 27294, 504 h
Method in brief: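 Agar proportion method on Middlebrook 7H10 tubes against rifampicin/isoniazid-susceptible H37Rv. Inoculum: 4–7 day 7H9 broth culture at 37 °C, adjusted to McFarland no. 1, then diluted 10^-2 and 10^-4; 0.1 mL per tube. Incubated 21 days at 37 °C under 5–7% CO2. Colonies counted and compared with drug-free control. Two independent measurements.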

Row | SMILES | IC30 (HeLa) | IC30 (Jurkat) | IC30 [1] | IC30 (Raji) | MIC [2]
1 | CSc1ncc(C2C(C(=O)Nc3cccnc3)=C(C)NC(C)=C2C(=O)Nc2cccnc2)n1Cc1ccccc1 | 91.2 µg/mL (≈ 165 µM) | 37.1 µg/mL (≈ 67.3 µM) | 27.5 µg/mL (≈ 49.9 µM) | 75.8 µg/mL (≈ 137 µM) | 
2 | CSc1ncc(C2C(C(=O)Nc3ccc(Br)cc3)=C(C)NC(C)=C2C(=O)Nc2ccc(Br)cc2)n1Nc1ccccc1 |  |  |  |  | > 16 µg/mL
3 | CSc1ncc(C2C(C(=O)Nc3cccc(Cl)c3)=C(C)NC(C)=C2C(=O)Nc2cccc(Cl)c2)n1Nc1ccccc1 |  |  |  |  | > 16 µg/mL
4 | CSc1ncc(C2C(C(=O)Nc3ccccn3)=C(C)NC(C)=C2C(=O)Nc2ccccn2)n1Nc1ccccc1 | 67.6 µg/mL (≈ 122 µM) | 13.5 µg/mL (≈ 24.4 µM) | > 100 µg/mL | > 100 µg/mL | > 16 µg/mL
5 | CSc1ncc(C2C(C(=O)Nc3ccc(Cl)cc3)=C(C)NC(C)=C2C(=O)Nc2ccc(Cl)cc2)n1Cc1ccccc1 | > 100 µg/mL | 12.3 µg/mL (≈ 19.9 µM) | 58.9 µg/mL (≈ 95.2 µM) | 85.1 µg/mL (≈ 138 µM) | 
6 | CSc1ncc(C2C(C(=O)Nc3ccccn3)=C(C)NC(C)=C2C(=O)Nc2ccccn2)n1Cc1ccccc1 | > 100 µg/mL | 43.6 µg/mL (≈ 79.1 µM) | 19.1 µg/mL (≈ 34.5 µM) | 60.2 µg/mL (≈ 109 µM) | 
7 | NNC(=O)c1ccncc1 [ISONIAZID] |  |  |  |  | 0.2 µg/mL (≈ 1.46 µM)
8 | COc1cccc2c1C(=O)c1c(O)c3c(c(O)c1C2=O)C[C@@](O)(C(=O)CO)C[C@@H]3O[C@H]1C[C@H](N)[C@H](O)[C@H](C)O1 [DOXORUBICIN] |  | 2.13 µg/mL (≈ 3.92 µM) |  | 1.51 µg/mL (≈ 2.78 µM) | 
9 | CSc1ncc(C2C(C(=O)Nc3ccccc3Cl)=C(C)NC(C)=C2C(=O)Nc2ccccc2Cl)n1Nc1ccccc1 | > 100 µg/mL | 7.76 µg/mL (≈ 12.5 µM) | > 100 µg/mL | 43.6 µg/mL (≈ 70.5 µM) | > 16 µg/mL
10 | CSc1ncc(C2C(C(=O)Nc3cccc(Cl)c3)=C(C)NC(C)=C2C(=O)Nc2cccc(Cl)c2)n1Cc1ccccc1 | > 100 µg/mL | 47.9 µg/mL (≈ 77.4 µM) | 26.3 µg/mL (≈ 42.5 µM) | 69.2 µg/mL (≈ 112 µM) | 
11 | CO[C@H]1/C=C/O[C@@]2(C)Oc3c(C)c(O)c4c(O)c(c(/C=N/N5CCN(C)CC5)c(O)c4c3C2=O)NC(=O)/C(C)=C\C=C\[C@H](C)[C@H](O)[C@@H](C)[C@@H](O)[C@@H](C)[C@H](OC(C)=O)[C@@H]1C [RIFAMPIN] |  |  |  |  | 1 µg/mL (≈ 1.22 µM)
12 | CSc1ncc(C2C(C(=O)Nc3cccnc3)=C(C)NC(C)=C2C(=O)Nc2cccnc2)n1Nc1ccccc1 |  |  |  |  | > 16 µg/mL
13 | CSc1ncc(C2C(C(=O)Nc3ccc(Cl)cc3)=C(C)NC(C)=C2C(=O)Nc2ccc(Cl)cc2)n1Nc1ccccc1 |  |  |  |  | > 16 µg/mL
